ChEMBL document CHEMBL4613280, “Development of Pyrazolo[3,4-d]pyrimidine Kinase Inhibitors as Potential Clinical Candidates for Glioblastoma Multiforme” (ACS Med Chem Lett, 2020)
The source made the active and inactive calls. No cut-off for these calls is given here.

Tests used:
[1] = organism: Homo sapiens; experiment: Induction of apoptosis in human GIN8 cells assessed as increase in caspase 3/7 activation at 10 uM measured after 48 hrs by CellEvent caspase 3/7 probe based fluorescence analysis; type: functional, cell-based
How it was run: (§1)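 Patient-derived GBM cells were exposed to compound diluted in DMEM containing 10% FBS for 48 h. Activated effector caspases-3/7 were then detected with the CellEvent caspase-3/7 fluorescent probe. Data are mean ± SEM of n = 3. Significance was tested by two-way ANOVA with Dunnett's multiple comparisons test.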

[2] = organism: Homo sapiens; experiment: Induction of apoptosis in human GCE28 cells assessed as increase in caspase 3/7 activation at 10 uM measured after 48 hrs by CellEvent caspase 3/7 probe based fluorecence analysis; type: functional, cell-based; how it was run: as §1
[3] = organism: Homo sapiens; experiment: Induction of apoptosis in human GIN28 cells assessed as increase in caspase 3/7 activation at 10 uM measured after 48 hrs by CellEvent caspase 3/7 probe based fluorescence analysis; type: functional, cell-based; how it was run: as §1
[4] = Additive cytotoxicity against human GCE28 cells assessed as combination index measured after 48 hrs in presence of 2-[[4-(2-phenylethylamino)-1-[styryl]pyrazolo[3,4-d]pyrimidin-6-yl]amino]ethanol by Chou-Talalay assay; type: functional
How it was run: (§2)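 Each drug pair dosed at a 1:1 molar ratio on the GBM lines and incubated 48 h. CI computed from three independent IC50 experiments (n = 3), reported as mean ± SD.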

[5] = organism: Homo sapiens; experiment: Cytotoxicity against human GCE28 cells assessed as reduction in cell viability at 5 ug/ml measured after 48 hrs using compound dissolved in DMSO by Prestoblue assay; type: functional, cell-based
How it was run: (§3)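 Inhibitor either dissolved in DMSO, inkjet-printed into polymer, or suspended in PBS, then diluted in DMEM. Polymer-alone and untreated controls included. Viability read by PrestoBlue after 48 h, mean ± SD.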

[6] = organism: Homo sapiens; experiment: Induction of apoptotic death in human GIN8 cells assessed as presence of apoptotic bodies at 12.5 uM measured after 48 hrs by Hoechst 33342/propidium iodide staining based fluorescence microscopy analysis; type: functional, cell-based
How it was run: (§4)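 Cells dosed 48 h with 12.5 μM inhibitor, with 70% ethanol or DMEM (negative) as controls. Nuclei then double-stained with Hoechst 33342 and propidium iodide and examined by fluorescence microscopy.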

[7] = organism: Homo sapiens; experiment: Induction of necrosis in human GIN28 cells assessed as induction of nuclear membrane permeability at 12.5 uM measured after 48 hrs by Hoechst 33342/propidium iodide staining based fluorescence microscopy analysis; type: functional, cell-based; how it was run: as §4
[8] = organism: Homo sapiens; experiment: Induction of apoptotic death in human GIN8 cells assessed as […] at 12.5 uM measured after 48 hrs by Hoechst 33342/propidium iodide staining based fluorescence microscopy analysis; type: functional, cell-based; how it was run: as §4
[9] = organism: Homo sapiens; experiment: Cytotoxicity against human GIN28 cells assessed as cell viability at 5 ug/ml measured after 48 hrs using compound suspended in PBS by Prestoblue assay; type: functional, cell-based; how it was run: as §3
[10] = organism: Homo sapiens; experiment: Cytotoxicity against human GIN8 cells assessed as reduction in cell viability at 5 ug/ml measured after 48 hrs using PVPVA-formulated compound by Prestoblue assay; type: functional, cell-based; how it was run: as §3
[11] = organism: Homo sapiens; experiment: Cytotoxicity against human GIN8 cells assessed as reduction in cell viability at 5 ug/ml measured after 48 hrs using compound dissolved in DMSO by Prestoblue assay; type: functional, cell-based; how it was run: as §3
[12] = organism: Homo sapiens; experiment: Induction of apoptotic death in human GIN8 cells assessed as nuclear fragmentation at 12.5 uM measured after 48 hrs by Hoechst 33342/propidium iodide staining based fluorescence microscopy analysis; type: functional, cell-based; how it was run: as §4
[13] = organism: Homo sapiens; experiment: Induction of apoptotic death in human GCE28 cells assessed as nuclear fragmentation at 12.5 uM measured after 48 hrs by Hoechst 33342/propidium iodide staining based fluorescence microscopy analysis; type: functional, cell-based; how it was run: as §4
[14] = Additive cytotoxicity against human GIN8 cells assessed as combination index measured after 48 hrs in presence of 2-[[4-(2-phenylethylamino)-1-[styryl]pyrazolo[3,4-d]pyrimidin-6-yl]amino]ethanol by Chou-Talalay assay; type: functional; how it was run: as §2
[15] = organism: Homo sapiens; experiment: Cytotoxicity against human GCE28 cells assessed as reduction in cell viability at 5 ug/ml measured after 48 hrs using PVPVA-formulated compound by Prestoblue assay; type: functional, cell-based; how it was run: as §3
[16] = organism: Homo sapiens; experiment: Cytotoxicity against human GCE28 cells assessed as reduction in cell viability at 5 ug/ml measured after 48 hrs using Pluronic-F68-formulated compound by Prestoblue assay; type: functional, cell-based; how it was run: as §3
[17] = Synergistic cytotoxicity against human GIN28 cells assessed as combination index measured after 48 hrs in presence of 3-(4-chlorophenyl)-1-(2-chloro-2-phenylethyl)pyrazolo[3,4-d]pyrimidin-4-amine by Chou-Talalay assay; type: functional; how it was run: as §2
[18] = Cytotoxicity against human GIN28 cells derived from invasive region of GBM patient assessed as reduction in cell viability measured after 48 hrs by Prestoblue assay; type: functional, cell-based
How it was run: (§5)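 Compounds diluted in DMEM containing 10% FBS and applied for 48 h. Viability read by PrestoBlue. IC50 calculated from three independent experiments, mean ± SE. Two-way ANOVA with Dunnett's multiple comparisons test.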

[19] = organism: Homo sapiens; experiment: Cytotoxicity against human GIN8 cells assessed as reduction in cell viability at 5 ug/ml measured after 48 hrs using Tween 80-formulated compound by Prestoblue assay; type: functional, cell-based; how it was run: as §3
[20] = organism: Homo sapiens; experiment: Cytotoxicity against human GIN28 cells assessed as reduction in cell viability at 5 ug/ml measured after 48 hrs using Pluronic-F68-formulated compound by Prestoblue assay; type: functional, cell-based; how it was run: as §3
[21] = organism: Homo sapiens; experiment: Induction of apoptosis in human GCE28 cells assessed as increase in caspase 3/7 activation at 12.5 uM measured after 48 hrs by CellEvent caspase 3/7 probe based fluorescence analysis; type: functional, cell-based
How it was run: (§6)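 Cells exposed 48 h to compounds diluted in 10% FBS DMEM. Activated caspase-3/7 detected with the CellEvent probe. Staurosporine 10.0 μM served as reference inducer. Mean ± SEM (n = 3). Two-way ANOVA with Dunnett's test.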

[22] = Apparent water solubility of the compound in PBS formulated with 900 ug/ml of polymer Pluronic F-68 at 100 ug/ml by UV-Visible spectral analysis; type: physicochemical; details: buffer
[23] = organism: Homo sapiens; experiment: Induction of apoptotic death in human GIN28 cells assessed as […] at 12.5 uM measured after 48 hrs by Hoechst 33342/propidium iodide staining based fluorescence microscopy analysis; type: functional, cell-based; how it was run: as §4
[24] = organism: Homo sapiens; experiment: Induction of necrosis in human GCE28 cells assessed as induction of nuclear membrane permeability at 12.5 uM measured after 48 hrs by Hoechst 33342/propidium iodide staining based fluorescence microscopy analysis; type: functional, cell-based; how it was run: as §4
[25] = Apparent water solubility of the compound in PBS formulated with 900 ug/ml polymer PVPVA at 100 ug/ml by UV-Visible spectral analysis; type: physicochemical; details: buffer
[26] = organism: Homo sapiens; experiment: Induction of apoptosis in human GIN8 cells assessed as increase in caspase 3/7 activation at 12.5 uM measured after 48 hrs by CellEvent caspase 3/7 probe based fluorescence analysis; type: functional, cell-based; how it was run: as §6
[27] = organism: Homo sapiens; experiment: Cytotoxicity against human GCE28 cells assessed as cell viability at 5 ug/ml measured after 48 hrs using compound suspended in PBS by Prestoblue assay; type: functional, cell-based; how it was run: as §3
[28] = organism: Homo sapiens; experiment: Cytotoxicity against human GIN28 cells assessed as reduction in cell viability at 5 ug/ml measured after 48 hrs using PVPVA-formulated compound by Prestoblue assay; type: functional, cell-based; how it was run: as §3
[29] = organism: Homo sapiens; experiment: Cytotoxicity against human GIN28 cells assessed as reduction in cell viability at 5 ug/ml measured after 48 hrs using compound dissolved in DMSO by Prestoblue assay; type: functional, cell-based; how it was run: as §3
[30] = organism: Homo sapiens; experiment: Induction of necrosis in human GIN8 cells assessed as induction of nuclear membrane permeability at 12.5 uM measured after 48 hrs by Hoechst 33342/propidium iodide staining based fluorescence microscopy analysis; type: functional, cell-based; how it was run: as §4
[31] = Synergistic cytotoxicity against human GCE28 cells assessed as combination index measured after 48 hrs in presence of 3-(4-chlorophenyl)-1-(2-chloro-2-phenylethyl)pyrazolo[3,4-d]pyrimidin-4-amine by Chou-Talalay assay; type: functional; how it was run: as §2
[32] = Cytotoxicity against human GCE28 cells derived from central tumor core of GBM patient assessed as reduction in cell viability measured after 48 hrs by Prestoblue assay; type: functional, cell-based; how it was run: as §5
[33] = Synergistic cytotoxicity against human GIN8 cells assessed as combination index measured after 48 hrs in presence of 3-(4-chlorophenyl)-1-(2-chloro-2-phenylethyl)pyrazolo[3,4-d]pyrimidin-4-amine by Chou-Talalay assay; type: functional
How it was run: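 Two kinase inhibitors were combined at a 1:1 molar ratio, diluted in DMEM with 10% FBS, and incubated with the GBM cells for 48 h. Viability was read by PrestoBlue. Combination index values were calculated from three independent IC50 experiments (n = 3) and are reported as mean ± SD.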

[34] = Cytotoxicity against human GIN8 cells derived from invasive region of GBM patient assessed as reduction in cell viability measured after 48 hrs by Prestoblue assay; type: functional, cell-based; how it was run: as §5
[35] = organism: Homo sapiens; experiment: Induction of apoptotic death in human GCE28 cells assessed as […] at 12.5 uM measured after 48 hrs by Hoechst 33342/propidium iodide staining based fluorescence microscopy analysis; type: functional, cell-based; how it was run: as §4
[36] = Additive cytotoxicity against human GIN28 cells assessed as combination index measured after 48 hrs in presence of 2-[[4-(2-phenylethylamino)-1-[styryl]pyrazolo[3,4-d]pyrimidin-6-yl]amino]ethanol by Chou-Talalay assay; type: functional; how it was run: as §2
[37] = organism: Homo sapiens; experiment: Induction of apoptotic death in human GCE28 cells assessed as presence of apoptotic bodies at 12.5 uM measured after 48 hrs by Hoechst 33342/propidium iodide staining based fluorescence microscopy analysis; type: functional, cell-based; how it was run: as §4
[38] = organism: Homo sapiens; experiment: Cytotoxicity against human GIN28 cells assessed as reduction in cell viability at 5 ug/ml measured after 48 hrs using Tween 80-formulated compound by Prestoblue assay; type: functional, cell-based; how it was run: as §3
[39] = organism: Homo sapiens; experiment: Cytotoxicity against human GIN8 cells assessed as cell viability at 5 ug/ml measured after 48 hrs using compound suspended in PBS by Prestoblue assay; type: functional, cell-based; how it was run: as §3
[40] = Apparent water solubility of the compound in PBS formulated with 900 ug/ml polymer Tween 80 at 100 ug/ml by UV-Visible spectral analysis; type: physicochemical; details: buffer
[41] = organism: Homo sapiens; experiment: Cytotoxicity against human GIN8 cells assessed as reduction in cell viability at 5 ug/ml measured after 48 hrs using Pluronic-F68-formulated compound by Prestoblue assay; type: functional, cell-based; how it was run: as §3
[42] = organism: Homo sapiens; experiment: Induction of apoptotic death in human GIN28 cells assessed as presence of apoptotic bodies at 12.5 uM measured after 48 hrs by Hoechst 33342/propidium iodide staining based fluorescence microscopy analysis; type: functional, cell-based; how it was run: as §4
[43] = organism: Homo sapiens; experiment: Induction of apoptosis in human GIN28 cells assessed as increase in caspase 3/7 activation at 12.5 uM measured after 48 hrs by CellEvent caspase 3/7 probe based fluorescence analysis; type: functional, cell-based; how it was run: as §6
[44] = organism: Homo sapiens; experiment: Cytotoxicity against human GCE28 cells assessed as reduction in cell viability at 5 ug/ml measured after 48 hrs using Tween 80-formulated compound by Prestoblue assay; type: functional, cell-based; how it was run: as §3
[45] = organism: Homo sapiens; experiment: Induction of apoptotic death in human GIN28 cells assessed as nuclear fragmentation at 12.5 uM measured after 48 hrs by Hoechst 33342/propidium iodide staining based fluorescence microscopy analysis; type: functional, cell-based; how it was run: as §4

CN[C@@H]1C[C@H]2O[C@@](C)([C@@H]1OC)n1c3ccccc3c3c4c(c5c6ccccc6n2c5c31)C(=O)NC4
Activity [1]: Active
Activity [2]: Active
Activity [3]: Active

ClC(Cn1ncc2c(Nc3cccc(Br)c3)nc(SCCN3CCOCC3)nc21)c1ccccc1 (stereo not given)
CI [4]: 0.97
Activity [5]: Active
Activity [6]: Active
Activity [7]: inactive
Activity [8]: Active
Activity [9]: inactive
Activity [10]: Active
Activity [11]: Active
Activity [12]: Active
Activity [13]: Active
CI [14]: 0.99
Activity [15]: Active
Activity [16]: Active
CI [17]: 0.76
IC50 [18]: 7.7 µM
Activity [19]: Active
Activity [20]: Active
Activity [21]: Active
solubility [22]: Soluble
Activity [23]: Active
Activity [24]: inactive
solubility [25]: Soluble
Activity [26]: Active
Activity [27]: inactive
Activity [28]: Active
Activity [29]: Active
Activity [30]: inactive
CI [31]: 0.88
IC50 [32]: 7.2 µM
CI [33]: 0.53
IC50 [34]: 11.2 µM
Activity [35]: Active
CI [36]: 0.9
Activity [37]: Active
Activity [38]: Active
Activity [39]: inactive
solubility [40]: Soluble
Activity [41]: Active
Activity [42]: Active
Activity [43]: Active
Activity [44]: Active
Activity [45]: Active
